Screens from PubChem.
Only some compounds are listed: those with a hit (about 4.1% of all), similar ones and a draw of the others.
SMARCA2 activ = increases SMARCA2 function in MMTV reporter cells. activation, % at 9.1 µM. AID 652017. MG213 cells, MMTV-luciferase reporter, dexamethasone, overnight. 370,000 compounds, 1% hits; in the data active means activation above about 7.8%
TbMetRS inhib = Trypanosoma brucei MetRS inhibition | purified T. brucei MetRS, ATP depletion, Kinase-Glo luminescence | 360,000 compounds, 0.4% hits | inhibition, % at 11.9 µM;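 active means inhibition above a per-plate cutoff of the control wells' mean inhibition plus 3 SD, cut at about 5.5% in these data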
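Test system – parasite MetRS enzyme · Reagent – substrates ATP, L-methionine and bulk Escherichia coli tRNA · Doses – 11.9 µM compound single dose, 0.9% DMSO · Times – 15 min enzyme-compound preincubation, 2 h reaction, 10 min detection, 25 °C · Signal – Kinase-Glo luminescence, ATP depletion format · Controls – DMSO-only wells as low control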
AHR activator = human AHR activation. AID 2796. activation, % at 5 µM. AHR-responsive luciferase reporter cells, luminescence. 320,000 compounds, 2.5% hits. P35869; in the data active means activation above about 47%
Target sequence (P35869 whole entry, looked up): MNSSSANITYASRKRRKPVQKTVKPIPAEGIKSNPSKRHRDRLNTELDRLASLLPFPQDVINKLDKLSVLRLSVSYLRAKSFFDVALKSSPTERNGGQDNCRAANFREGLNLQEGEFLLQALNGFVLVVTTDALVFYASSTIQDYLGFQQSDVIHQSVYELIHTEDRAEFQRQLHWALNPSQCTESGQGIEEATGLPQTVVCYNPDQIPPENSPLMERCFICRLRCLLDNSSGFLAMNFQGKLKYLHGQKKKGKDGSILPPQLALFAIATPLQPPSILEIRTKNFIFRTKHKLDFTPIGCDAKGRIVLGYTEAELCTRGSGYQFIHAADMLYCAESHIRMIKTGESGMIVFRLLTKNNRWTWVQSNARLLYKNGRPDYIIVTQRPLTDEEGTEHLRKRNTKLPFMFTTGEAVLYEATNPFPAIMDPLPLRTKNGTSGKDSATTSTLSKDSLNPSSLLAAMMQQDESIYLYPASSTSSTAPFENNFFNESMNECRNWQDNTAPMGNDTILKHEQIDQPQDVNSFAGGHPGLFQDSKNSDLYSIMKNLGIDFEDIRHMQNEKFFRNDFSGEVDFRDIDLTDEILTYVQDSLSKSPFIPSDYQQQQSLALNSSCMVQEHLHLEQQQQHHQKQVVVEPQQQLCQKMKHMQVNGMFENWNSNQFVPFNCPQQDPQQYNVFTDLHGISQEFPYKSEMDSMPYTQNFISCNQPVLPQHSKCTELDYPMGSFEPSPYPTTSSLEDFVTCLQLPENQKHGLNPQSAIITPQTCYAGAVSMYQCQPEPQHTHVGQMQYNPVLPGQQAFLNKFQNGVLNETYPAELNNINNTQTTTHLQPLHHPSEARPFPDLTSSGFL
H9c2 TAG inh = triacylglycerol accumulation inhibition | H9c2 cells, Nile Red lipid (TAG) fluorescence; cells loaded with 200 µM oleic acid | inhibition, % at 12.5 µM | 230,000 compounds, 0.66% hits;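 active means pattern-corrected inhibition of lipid staining of at least 50% with the nuclear-stain viability signal not falling by more than 50%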
Efflux pump mplx = inhibitors of Candida antifungal efflux pumps expressed in yeast; inhibition, % at 10 µM; 330,000 compounds, 0.44% hits; S. cerevisiae Candida pump triplex, Nile Red efflux; AID 485275;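 active means plate passing quality check with inhibition over a set limit, or well fluorescence over plate mean plus 4 SD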;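 further: Nile Red retained in pooled yeast measured as flow cytometry median fluorescence; higher means more Nile Red kept so more efflux inhibition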
AHR act cf = human AHR activation, confirmation | shares compounds with AHR activator | human cells, AHR-responsive luciferase reporter, luminescence | activation, % at 9 µM | 2,300 compounds, 87% hits | AID 2845; in the data active means activation above about 49%;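 further: HepG2 hepatoma cells carrying a DRE-driven firefly luciferase reporter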
PXR act counter = counter-screen for AHR activators: human PXR activators | activation, % at 11.6 µM | 2,300 compounds, 88% hits | shares compounds with AHR activator | cell-based PXR reporter, luciferase luminescence; in the data active means activation above about 11%;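 further: human hepatoma DPX-2 cells expressing full-length human PXR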
Of the large screens only hits and unclear results are named; the others gave an inactive call (follow-up assays come after a bar, where shown).

O=C(OC12CCCN(C1)/C(=C/c1ccccc1)C2)c1ccc(Cl)cc1 (stereo unspecified)	none (no result: TbMetRS inhib, AHR activator, H9c2 TAG inh, Efflux pump mplx)
O=C(NNC(=O)c1cccc2ccccc12)c1ccc(F)cc1	none (no result: AHR activator, Efflux pump mplx)
Cc1nn(-c2ccccc2)c2c1C(c1ccc(O)c(O)c1)N1C(=N2)C(Nc2ccccc2)=Nc2ccccc21 (stereo unspecified)	none
CCOc1ccc(NC(=O)c2cc(Cl)nc3ccccc23)cc1	AHR activator 95 | AHR act cf 91 | PXR act counter 11
COc1ccc(Cl)cc1N/C(N)=N/c1nc(C)cc(=O)[nH]1	none
O=C1C=C(c2ccc(Br)c3ccccc23)C[C@@H](c2ccc3c(c2)OCO3)C1	AHR activator 89 | AHR act cf 95 | PXR act counter 32
Cn1c2ccccc2c2nnc(SCC(N)=O)nc21	none (no result: H9c2 TAG inh)
O=C(Nc1ccc(Cl)cc1)c1ccc(S(=O)(=O)N2CCOCC2)cc1	AHR activator 80 (no result: H9c2 TAG inh) | AHR act cf 86 | PXR act counter 17
CCOCC(=O)Nc1cccc(-c2nc3cccnc3s2)c1C	AHR activator 88 | AHR act cf 107
Cn1cncc1C#Cc1c(-c2ccc(S(C)(=O)=O)cc2)sc2ccccc12	none
Cc1cc(C(=O)N/N=C/c2ccc(C)s2)n[nH]1	AHR activator 97 (no result: H9c2 TAG inh) | AHR act cf 89 | PXR act counter 24
CCCCCN1CCCCC(NC(=O)c2c(F)cccc2F)C1=O (stereo unspecified)	none (no result: TbMetRS inhib, AHR activator, H9c2 TAG inh, Efflux pump mplx)
O=C(Nc1cccc(-c2csc(Nc3ccccc3)n2)c1)c1cc([N+](=O)[O-])cc(C(F)(F)F)c1	none
Cc1nc(-c2ccccn2)sc1C(=O)Nc1ccc(Cl)c(Cl)c1	AHR activator 109 | AHR act cf 57 | PXR act counter 40
O=C(O)c1ccccc1C(=O)NCCc1ccc(Cl)cc1	AHR activator 96.6 | AHR act cf 63.7 | PXR act counter 10.5
Cn1c(NC(=O)c2cccc(C(F)(F)F)c2)cc(=O)n(C)c1=O	AHR activator 136 | AHR act cf 120 | PXR act counter 16
CCCCCCCCN1C(=O)[C@@H](CC(=O)NCCc2ccccc2OC)C[C@@]2(C(=O)OC)C1=C[C@H](C(C)C)O[C@@H]2C1CC1	none (no result: TbMetRS inhib, AHR activator, H9c2 TAG inh, Efflux pump mplx)
Cn1c(=O)c2c(ncn2Cc2ccc(O)c([N+](=O)[O-])c2)n(C)c1=O	none (no result: TbMetRS inhib, AHR activator, H9c2 TAG inh, Efflux pump mplx)
COC(=O)C1CN(Cc2cn(Cc3ccccc3)nn2)CCS(=O)(=O)N1Cc1ccc(F)cc1 (stereo unspecified)	none (no result: TbMetRS inhib, AHR activator, H9c2 TAG inh, Efflux pump mplx)
CC(C)(C)c1ccc(NNC(=O)C2CCC2)cc1	AHR activator 73
Cc1cc(C)c(-c2cc(NC(=O)COC(=O)c3ccc(C#N)cc3)n(-c3ccccc3)n2)cc1C	AHR activator 129.1 (no result: H9c2 TAG inh) | AHR act cf 105.3 | PXR act counter 81.9
O=C(NCc1ccccc1)Nc1ccccc1C(=O)N1CCCC1	none (no result: TbMetRS inhib, AHR activator, H9c2 TAG inh, Efflux pump mplx)
O=C(Nc1ccccc1C(=O)Nc1ccc(Cl)cc1)c1cccnc1	AHR activator 86 (no result: H9c2 TAG inh) | AHR act cf 56 | PXR act counter 31
COc1ccc(Cl)cc1NC(=O)C1COc2ccccc2O1 (stereo unspecified)	none
CCOC(=O)[C@@]12CCCC3=C1N(CCC3)C(=O)[C@H]2CC(=O)NCc1ccccc1	none (no result: TbMetRS inhib, AHR activator, H9c2 TAG inh, Efflux pump mplx)
Cn1c(=O)c2cc(S(=O)(=O)N3CCN(CCO)CC3)ccc2n(C)c1=O	none (no result: TbMetRS inhib, AHR activator, H9c2 TAG inh, Efflux pump mplx)
O=C(Nc1ccc(Cl)cc1)c1cccc(NC2=NC3CS(=O)(=O)CC3S2)c1 (stereo unspecified)	AHR activator 181.9 | AHR act cf 117.0 | PXR act counter 18.7
[O-][n+]1onc2c1CCc1nnc(-c3ccccc3)cc1-2	AHR activator 96.7 | AHR act cf 80.2
CCCCOc1ccc(C(=O)n2ccc3ccc(-c4ccc5ccn(Cc6ccc(OC)cc6)c5c4)cc32)cc1	none (no result: TbMetRS inhib, AHR activator, H9c2 TAG inh, Efflux pump mplx)
COc1cccc(-c2nnc(SCC(=O)Nc3ccc(Oc4ccccc4)cc3)n2Cc2ccco2)c1	none (no result: TbMetRS inhib, AHR activator, H9c2 TAG inh, Efflux pump mplx)
Clc1ccc2c(c1)C(c1cccs1)=NNC(c1cccnc1)=N2	AHR activator 105 (no result: H9c2 TAG inh) | AHR act cf 56 | PXR act counter 50
CC(C)(C)c1ccc(S(=O)(=O)N2CCC(C(=O)N3CCN(C4CCCCC4)CC3)CC2)cc1	none (no result: TbMetRS inhib, AHR activator, H9c2 TAG inh, Efflux pump mplx)
O=C(Nc1ccccc1OCc1ccccc1)c1ccccc1Br	AHR activator 103.3 (no result: H9c2 TAG inh) | AHR act cf 104.9 | PXR act counter 42.8
N#C/C(=C\c1ccc[nH]1)C(=O)Nc1ccccc1Cl	AHR activator 96.0 | AHR act cf 99.5 | PXR act counter 28.7
COc1cc(OC)cc(C(=O)/C=C2\Sc3ccccc3N2C)c1	none
Cc1[nH]c2ccccc2c1/C=N\NC(=O)c1ccco1	none (no result: AHR activator)
CN1OC[C@@H]2CN(Cc3ccc4c(c3)OCO4)[C@H](c3ccc(-n4ccnc4)cc3)C[C@@H]21	none (no result: TbMetRS inhib, AHR activator, H9c2 TAG inh, Efflux pump mplx)
Cc1cc(O)ccc1NC(=S)NC(=O)c1cncc(Br)c1	AHR activator 60 (no result: H9c2 TAG inh)
S=c1nc2ccccc2c2nc(-c3ccccc3Cl)[nH]n12	AHR activator 134 (no result: H9c2 TAG inh) | AHR act cf 129 | PXR act counter 28
CCn1c(SCC(=O)N2CCCCCC2)nc2c([nH]c3ccccc32)c1=O	AHR activator 128 | AHR act cf 102 | PXR act counter 182
CC(C)c1ccc(NC(=S)Nc2cccc3ccccc23)cc1	AHR activator 90 | AHR act cf 90 | PXR act counter 81
O=C(CCn1c(=O)oc2ccccc21)Nc1nc2ccccc2s1	AHR activator 104.2 | AHR act cf 82.0 | PXR act counter 103.7
S=c1nc2ccccc2c2nc(-c3ccccc3)[nH]n12	AHR activator 106 | AHR act cf 129 | PXR act counter 23
Cn1c(SCC(=O)Nc2ccccc2-c2ccccc2)nnc1-c1cnccn1	none (no result: TbMetRS inhib, AHR activator, H9c2 TAG inh, Efflux pump mplx)
O=C(c1cc(Br)cc(Br)c1)N1CCC(Oc2cccnc2)CC1	none (no result: TbMetRS inhib, AHR activator, H9c2 TAG inh, Efflux pump mplx)
CCc1nc2ccccc2c(C(=O)OCc2nc3ccccc3c(=O)[nH]2)c1C	AHR activator 117.9 | AHR act cf 86.5 | PXR act counter 53.6
CC(C)n1nnnc1C1c2ccccc2OCC(=O)N1Cc1cccc(C(F)(F)F)c1 (stereo unspecified)	none (no result: TbMetRS inhib, AHR activator, H9c2 TAG inh, Efflux pump mplx)
CC(=O)c1ccc(NC(=O)c2ccc3snnc3c2)cc1	none
NC1=NC(=Nc2ccc(Br)cc2)c2ccccc21	AHR activator 88 | AHR act cf inactive | PXR act counter 15
CN1/C(=C/C(=O)c2cccs2)Sc2ccccc21	AHR activator 86.3 (no result: H9c2 TAG inh) | AHR act cf 115.2 | PXR act counter 22.9
O=C(Nc1cc(F)cc(F)c1)c1ccc(NCCCN2CCCCCC2)c([N+](=O)[O-])c1	AHR activator 83.0 | AHR act cf 117.9 | PXR act counter 29.0
COC(=O)[C@]12C[C@H](CC(=O)N3CCN(C(=O)c4ccco4)CC3)C(=O)N(Cc3cccc4ccccc34)C1=C[C@H](C1CCCC1)O[C@@H]2C	none (no result: TbMetRS inhib, AHR activator, H9c2 TAG inh, Efflux pump mplx)
Cc1ccc(-c2csc3nc(-c4ccncc4)[nH]c(=O)c23)cc1	none
Cc1ccc2nc(-c3ccncc3)[nH]c2c1	AHR activator 134 | AHR act cf 87 | PXR act counter 21
COc1ccccc1-n1c(SCC(=O)Nc2ccc(NC(C)=O)cc2)nc2c([nH]c3ccccc32)c1=O	AHR activator 81 | AHR act cf 100 | PXR act counter 119
O=C(NC(=S)Nc1cccc(F)c1)c1cccc([N+](=O)[O-])c1	AHR activator 95.6 (no result: H9c2 TAG inh) | AHR act cf inactive | PXR act counter 29.8
